Measurements: ChEMBL document CHEMBL3392986, “Hydroxamic acids block replication of hepatitis C virus” (J Med Chem, 2015)
Calls of active or inactive are those of the source. The calls are words filed in the database; no cut-off is given here.

Key:
[1] = target: T1, Protein deacetylase HDAC6 (Homo sapiens) (UniProt Q9UBN7); assay: Inhibition of full length N-terminal GST-tagged human HDAC6 expressed in baculovirus expression system assessed as inhibition of fluorophore 7-amino-4-methylcoumarin release by fluorescence assay
T1 sequence (whole entry): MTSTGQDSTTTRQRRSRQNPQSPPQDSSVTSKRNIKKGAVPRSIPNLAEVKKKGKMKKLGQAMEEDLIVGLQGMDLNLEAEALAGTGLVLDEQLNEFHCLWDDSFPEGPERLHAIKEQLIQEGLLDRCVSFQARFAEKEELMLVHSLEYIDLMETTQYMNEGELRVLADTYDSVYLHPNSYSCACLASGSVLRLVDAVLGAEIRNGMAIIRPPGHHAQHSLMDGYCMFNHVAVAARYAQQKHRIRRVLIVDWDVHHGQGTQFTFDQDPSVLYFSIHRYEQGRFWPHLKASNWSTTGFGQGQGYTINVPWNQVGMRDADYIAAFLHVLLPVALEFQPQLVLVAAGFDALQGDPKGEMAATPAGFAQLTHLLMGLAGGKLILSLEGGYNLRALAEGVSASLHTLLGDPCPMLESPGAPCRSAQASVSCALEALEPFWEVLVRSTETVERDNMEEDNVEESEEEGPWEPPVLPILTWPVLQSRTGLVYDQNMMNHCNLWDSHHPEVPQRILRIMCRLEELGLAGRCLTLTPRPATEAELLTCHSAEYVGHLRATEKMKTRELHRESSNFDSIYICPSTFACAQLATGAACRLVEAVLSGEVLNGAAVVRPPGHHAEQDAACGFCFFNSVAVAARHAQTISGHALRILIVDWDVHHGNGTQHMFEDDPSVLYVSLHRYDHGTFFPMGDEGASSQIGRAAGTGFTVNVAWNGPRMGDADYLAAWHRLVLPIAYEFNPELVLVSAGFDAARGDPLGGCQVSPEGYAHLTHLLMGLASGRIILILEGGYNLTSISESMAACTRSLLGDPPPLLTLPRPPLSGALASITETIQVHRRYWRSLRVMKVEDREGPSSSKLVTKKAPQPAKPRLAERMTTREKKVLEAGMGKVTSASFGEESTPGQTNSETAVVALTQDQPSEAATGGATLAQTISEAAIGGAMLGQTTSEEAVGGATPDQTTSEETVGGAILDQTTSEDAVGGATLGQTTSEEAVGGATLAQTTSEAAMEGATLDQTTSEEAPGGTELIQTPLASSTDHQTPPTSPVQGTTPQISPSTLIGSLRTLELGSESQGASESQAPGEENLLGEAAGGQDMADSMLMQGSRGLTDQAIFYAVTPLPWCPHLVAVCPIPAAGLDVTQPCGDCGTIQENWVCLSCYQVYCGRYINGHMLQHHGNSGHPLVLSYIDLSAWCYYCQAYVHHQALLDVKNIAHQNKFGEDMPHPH

[2] = target: Histone deacetylase 4 (Homo sapiens) (UniProt P56524); assay: Inhibition of N-terminal GST-tagged human HDAC4 (amino acids 627 to 1085) expressed in baculovirus expression system assessed as inhibition of fluorophore 7-amino-4-methylcoumarin release by fluorescence assay
Chain of Histone deacetylase 4 (Homo sapiens) (P56524 whole entry, the tested form may be a part): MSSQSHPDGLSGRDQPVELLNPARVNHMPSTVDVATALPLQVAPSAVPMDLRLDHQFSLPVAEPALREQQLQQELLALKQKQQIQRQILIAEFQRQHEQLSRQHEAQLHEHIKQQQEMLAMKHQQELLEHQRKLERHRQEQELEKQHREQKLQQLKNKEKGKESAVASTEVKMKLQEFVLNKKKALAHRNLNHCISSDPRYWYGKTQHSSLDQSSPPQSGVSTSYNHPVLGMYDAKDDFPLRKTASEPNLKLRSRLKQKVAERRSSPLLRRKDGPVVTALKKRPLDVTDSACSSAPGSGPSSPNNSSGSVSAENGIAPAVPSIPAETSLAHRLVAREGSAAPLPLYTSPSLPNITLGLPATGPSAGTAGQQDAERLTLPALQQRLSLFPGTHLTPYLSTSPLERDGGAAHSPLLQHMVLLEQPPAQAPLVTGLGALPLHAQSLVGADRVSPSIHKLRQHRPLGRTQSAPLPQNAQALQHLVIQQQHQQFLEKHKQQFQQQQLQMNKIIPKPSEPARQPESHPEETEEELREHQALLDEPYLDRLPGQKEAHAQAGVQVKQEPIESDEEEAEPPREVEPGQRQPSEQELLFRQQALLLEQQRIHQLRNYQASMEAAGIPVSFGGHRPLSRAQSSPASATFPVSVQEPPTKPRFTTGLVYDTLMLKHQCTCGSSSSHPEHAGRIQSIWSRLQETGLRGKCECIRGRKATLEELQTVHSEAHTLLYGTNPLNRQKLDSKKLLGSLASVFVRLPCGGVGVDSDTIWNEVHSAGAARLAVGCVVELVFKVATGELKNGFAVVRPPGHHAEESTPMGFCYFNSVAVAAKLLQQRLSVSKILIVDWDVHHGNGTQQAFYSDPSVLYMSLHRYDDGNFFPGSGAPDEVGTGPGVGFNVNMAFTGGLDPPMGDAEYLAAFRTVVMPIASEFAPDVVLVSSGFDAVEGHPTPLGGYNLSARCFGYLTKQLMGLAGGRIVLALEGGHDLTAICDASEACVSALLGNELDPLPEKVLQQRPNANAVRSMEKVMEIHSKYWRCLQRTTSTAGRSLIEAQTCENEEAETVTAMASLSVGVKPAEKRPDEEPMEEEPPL

[3] = target: Histone deacetylase 1 (Homo sapiens) (UniProt Q13547); assay: Inhibition of full length C-terminal GST-tagged human HDAC1 expressed in baculovirus expression system assessed as inhibition of fluorophore 7-amino-4-methylcoumarin release by fluorescence assay
Chain of Histone deacetylase 1 (Homo sapiens) (Q13547 whole entry): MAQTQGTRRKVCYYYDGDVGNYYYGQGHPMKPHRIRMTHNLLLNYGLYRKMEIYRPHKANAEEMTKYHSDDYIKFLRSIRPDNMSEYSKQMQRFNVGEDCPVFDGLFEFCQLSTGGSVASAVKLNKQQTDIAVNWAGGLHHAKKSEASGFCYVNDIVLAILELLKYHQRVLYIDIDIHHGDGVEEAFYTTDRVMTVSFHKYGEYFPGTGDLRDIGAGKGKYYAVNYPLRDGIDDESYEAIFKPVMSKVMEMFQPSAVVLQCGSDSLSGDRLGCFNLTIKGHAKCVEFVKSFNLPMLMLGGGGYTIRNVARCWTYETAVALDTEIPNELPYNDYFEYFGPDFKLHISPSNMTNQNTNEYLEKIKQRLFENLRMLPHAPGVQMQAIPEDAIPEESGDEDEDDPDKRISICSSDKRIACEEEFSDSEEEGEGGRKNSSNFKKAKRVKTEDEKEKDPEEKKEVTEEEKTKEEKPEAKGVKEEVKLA

[4] = target: T2, Histone deacetylase 11 (Homo sapiens) (UniProt Q96DB2); assay: Inhibition of N-terminal GST-tagged human HDAC11 expressed in baculovirus expression system assessed as inhibition of fluorophore 7-amino-4-methylcoumarin release by fluorescence assay
T2 sequence (whole entry): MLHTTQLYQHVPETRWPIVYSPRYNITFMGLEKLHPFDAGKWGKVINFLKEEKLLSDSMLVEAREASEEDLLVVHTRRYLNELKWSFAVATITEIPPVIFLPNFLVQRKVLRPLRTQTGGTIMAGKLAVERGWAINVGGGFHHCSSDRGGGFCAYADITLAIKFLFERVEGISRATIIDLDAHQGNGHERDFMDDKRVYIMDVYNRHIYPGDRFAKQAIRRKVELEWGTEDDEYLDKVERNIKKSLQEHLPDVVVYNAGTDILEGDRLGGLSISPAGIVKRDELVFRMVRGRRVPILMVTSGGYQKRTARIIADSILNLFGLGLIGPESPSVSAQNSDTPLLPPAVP

[5] = Therapeutic index, ratio of CC50 for human HuH7 cells to EC50 for HCV genotype 1b infected in human Huh7 cells; settings: HuH7 cells
[6] = target: Histone deacetylase 9 (Homo sapiens) (UniProt Q9UKV0); assay: Inhibition of full length C-terminal His-tagged human HDAC9 (amino acids 604 to 1066 ) expressed in baculovirus expression system assessed as inhibition of fluorophore 7-amino-4-methylcoumarin release by fluorescence assay
Chain of Histone deacetylase 9 (Homo sapiens) (Q9UKV0 whole entry, the tested form may be a part): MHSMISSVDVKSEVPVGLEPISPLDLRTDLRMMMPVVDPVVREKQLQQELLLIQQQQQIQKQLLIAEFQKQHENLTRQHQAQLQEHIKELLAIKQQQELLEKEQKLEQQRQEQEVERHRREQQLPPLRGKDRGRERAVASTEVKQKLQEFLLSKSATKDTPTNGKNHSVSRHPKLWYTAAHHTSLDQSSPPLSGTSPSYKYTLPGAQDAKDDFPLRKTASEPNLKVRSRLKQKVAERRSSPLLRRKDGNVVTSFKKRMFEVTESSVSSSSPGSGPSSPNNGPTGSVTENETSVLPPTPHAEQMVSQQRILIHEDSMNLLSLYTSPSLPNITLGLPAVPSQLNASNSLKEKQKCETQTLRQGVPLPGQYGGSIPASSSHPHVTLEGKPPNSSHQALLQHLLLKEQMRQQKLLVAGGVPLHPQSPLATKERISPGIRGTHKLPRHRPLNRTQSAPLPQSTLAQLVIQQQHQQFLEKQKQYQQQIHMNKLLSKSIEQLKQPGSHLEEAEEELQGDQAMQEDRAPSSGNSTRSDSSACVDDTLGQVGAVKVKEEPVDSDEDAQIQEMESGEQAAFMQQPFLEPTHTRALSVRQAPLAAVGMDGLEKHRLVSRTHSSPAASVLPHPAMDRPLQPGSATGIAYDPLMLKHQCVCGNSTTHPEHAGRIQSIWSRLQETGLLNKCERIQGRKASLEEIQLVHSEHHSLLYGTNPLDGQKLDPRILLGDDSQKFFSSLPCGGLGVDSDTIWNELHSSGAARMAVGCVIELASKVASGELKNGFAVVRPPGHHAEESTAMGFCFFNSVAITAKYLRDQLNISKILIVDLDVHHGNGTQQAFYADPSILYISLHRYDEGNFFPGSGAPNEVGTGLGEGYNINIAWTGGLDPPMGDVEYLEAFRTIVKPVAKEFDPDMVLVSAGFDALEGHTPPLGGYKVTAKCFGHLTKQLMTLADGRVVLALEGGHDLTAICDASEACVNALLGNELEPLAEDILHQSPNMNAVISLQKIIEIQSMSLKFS

Hepatitis C virus = assay: Antiviral activity against HCV genotype 1b infected in human Huh7 cells assessed as reduction in viral RNA level at 2 uM after 3 days by RT-qPCR; type: functional, Hepacivirus hominis, Huh-7; design: scale not given: the % may be the effect or the level left
Summary of the method: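 Replicon-bearing Huh7 cells, 6 X 10^3 per well, exposed to compound in DMSO or DMSO alone for three days at 37 °C/5% CO2. Replicon RNA quantified by TaqMan Cells-to-CT RT-qPCR with NS5B primers/probe, using GAPDH in parallel wells as reference. Level relative to DMSO-treated cells calculated as 2-∆∆CT. Triplicate wells.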

[7] = target: Matrix metalloproteinase-14 (Homo sapiens) (UniProt P50281); assay: Inhibition of human recombinant […] catalytic domain (112 to 298 aa) expressed in Escherichia coli

inhibition [1]: inactive | inhibition [2]: inactive | inhibition [3]: inactive | inhibition [4]: inactive | inhibition [6]: inactive | inhibition [7]: Active
Structure (SMILES): O=C(NO)c1sc2ccccc2c1S(=O)(=O)c1ccccc1
selectivity ratio [5]: 93 | Activity (Hepatitis C virus): 75%
